# Measured values reported in ChEMBL document CHEMBL1255300, “Pharmacodynamics of the antibacterial effect and emergence of resistance to tomopenem, formerly RO4908463/CS-023, in an in vitro pharmacokinetic model of Staphylococcus aureus infection” (Antimicrob Agents Chemother, 2008).
# Calls of active or inactive are those of the source. The rule behind the calls is not given here.
# Legend:
# Staphylococcus aureus [1] = test: Antibacterial activity against methicillin-resistant Staphylococcus aureus 33921 assessed as viable count at 2 times of MIC after 24 hrs using 10^6 CFU/ml inoculum; assay type: functional, organism-based
# Staphylococcus aureus [2] = test: Antibacterial activity against methicillin-resistant Staphylococcus aureus 33815 infected in in vitro pharmacokinetic model assessed as time required to 99% killing at 750 mg, iv every 8 hrs using 10^8 CFU/ml inoculum; assay type: functional
# Procedure, shortened: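 T99 and T99.9 were taken as the times for the count to fall 99% or 99.9% from time 0, using serial viable counts over 48 h. Inoculum was 10^8 CFU/ml, grown overnight in the model before dosing.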
# Staphylococcus aureus [3] = test: T>MIC for 2-log drop in count in methicillin-resistant Staphylococcus aureus 33827 in in vitro pharmacokinetic model after 24 hrs using 10^8 CFU/ml inoculum; assay type: functional
# Staphylococcus aureus [4] = test: Antibacterial activity against methicillin-resistant Staphylococcus aureus 33820 in in vitro pharmacokinetic model assessed as viable count at 6 times of MIC; assay type: functional
# Procedure, shortened: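 Population analysis before drug exposure (time 0). Model samples were plated on nutrient agar without drug and with tomopenem at 2×, 4× and 6× MIC (10% MHB MIC), and growth was recorded as log CFU/ml. Detection limit 2 log10.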
# Staphylococcus aureus [5] = test: T>MIC for 3-log drop in count in methicillin-resistant Staphylococcus aureus 33820 in in vitro pharmacokinetic model after 24 hrs using 10^6 CFU/ml inoculum; assay type: functional
# Staphylococcus aureus [6] = test: Antibacterial activity against methicillin-resistant Staphylococcus aureus 33815 infected in in vitro pharmacokinetic model assessed as time required to 99% killing at 1500 mg, iv every 8 hrs using 10^6 CFU/ml inoculum; assay type: functional
# Staphylococcus aureus [7] = test: Antibacterial activity against methicillin-sensitive Staphylococcus aureus 5956 infected in in vitro pharmacokinetic model assessed as reduction in viable count at 1500 mg, iv every 8 hrs measured after 36 hrs using 10^6 CFU/ml inoculum; assay type: functional
# Staphylococcus aureus [8] = test: Antibacterial activity against methicillin-resistant Staphylococcus aureus 33815 infected in in vitro pharmacokinetic model assessed as reduction in viable count at 750 mg, iv every 8 hrs measured after 48 hrs using 10^8 CFU/ml inoculum; assay type: functional
# Procedure, shortened: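 PK model at 37°C in 10% MHB. […] A 0.5 McFarland suspension (1 ml) was added and the model run overnight to reach 10^8 CFU/ml before dosing. Counts were spiral-plated on nutrient agar with β-lactamase. Change in log CFU/ml was measured from time 0; at least triplicate.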
# Staphylococcus aureus [9] = test: Antibacterial activity against methicillin-resistant Staphylococcus aureus 33827 by 10% MH broth method; assay type: functional
# Procedure, shortened: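 Broth dilution MIC per CLSI, run in 10% Mueller-Hinton broth at nondoubling dilutions.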
# Staphylococcus aureus [10] = test: Antibacterial activity against methicillin-resistant Staphylococcus aureus 33922 by broth dilution method; assay type: functional
# Staphylococcus aureus [11] = test: T>MIC for static effect in methicillin-sensitive Staphylococcus aureus 5956 in in vitro pharmacokinetic model after 24 hrs using 10^6 CFU/ml inoculum; assay type: functional
# Staphylococcus aureus [12] = test: T>MIC for 2-log drop in count in methicillin-resistant Staphylococcus aureus 33827 in in vitro pharmacokinetic model after 24 hrs using 10^6 CFU/ml inoculum; assay type: functional
# Staphylococcus aureus [13] = test: AUBKC (0 to 48 hrs) in methicillin-resistant Staphylococcus aureus 33827 infected in in vitro pharmacokinetic model at 750 mg, iv every 8 hrs using 10^8 CFU/ml inoculum; assay type: functional
# Procedure, shortened: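 Single-compartment dilutional in vitro PK model at 37°C in 10% Mueller-Hinton broth, stirred, flow 132 ml/h. […] Inoculum 10^6 CFU/ml added 45 min before dosing, or 10^8 CFU/ml run overnight. Viable counts with β-lactamase neutralisation. AUBKC by log-linear trapezoidal rule, at least triplicate.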
# Staphylococcus aureus [14] = test: Antibacterial activity against methicillin-sensitive Staphylococcus aureus 5956 infected in in vitro pharmacokinetic model assessed as reduction in viable count at 750 mg, iv every 8 hrs measured after 24 hrs using 10^6 CFU/ml inoculum; assay type: functional
# Staphylococcus aureus [15] = test: Antibacterial activity against methicillin-resistant Staphylococcus aureus 33815 in in vitro pharmacokinetic model assessed as viable count at 6 times of MIC; assay type: functional
# Procedure, shortened: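 Preexposure population analysis profile: model sample at time zero plated on nutrient agar with tomopenem at multiples of the MIC. Growth counted as log CFU/ml, detection limit 2 log10.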
# Staphylococcus aureus [16] = test: T>MIC in methicillin-resistant Staphylococcus aureus 33820 infected in vitro pharmacokinetic model at 1500 mg, iv every 8 hrs; assay type: functional
# Staphylococcus aureus [17] = test: Antibacterial activity against methicillin-sensitive Staphylococcus aureus 5956 by 10% MH broth method; assay type: functional
# Procedure, shortened: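 Broth dilution per CLSI, but in 10% Mueller-Hinton broth using nondoubling dilutions.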
# Staphylococcus aureus [18] = test: Antibacterial activity against methicillin-sensitive Staphylococcus aureus 5956 infected in in vitro pharmacokinetic model assessed as time required to 99% killing at 750 mg, iv every 8 hrs using 10^6 CFU/ml inoculum; assay type: functional
# Staphylococcus aureus [19] = test: Antibacterial activity against methicillin-resistant Staphylococcus aureus 33820 infected in in vitro pharmacokinetic model assessed as reduction in viable count at 1500 mg, iv every 8 hrs measured after 12 hrs using 10^6 CFU/ml inoculum; assay type: functional
# Procedure, shortened: (§1)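 Single-compartment dilutional in vitro PK model, 37°C, stirred, in 10% Mueller-Hinton broth. […] Inoculum 10^6 CFU/ml from a 24-h plate culture was added 45 min before dosing. Viable counts by spiral plating on nutrient agar with β-lactamase neutralization. Log change was taken from time 0; detection limit 10^2 CFU/ml; at least triplicate.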
# Staphylococcus aureus [20] = test: Antibacterial activity against methicillin-resistant Staphylococcus aureus 33815 infected in in vitro pharmacokinetic model assessed as reduction in viable count at 1500 mg, iv every 8 hrs measured after 48 hrs using 10^6 CFU/ml inoculum; assay type: functional; procedure, shortened: as §1
# Staphylococcus aureus [21] = test: Antibacterial activity against methicillin-resistant Staphylococcus aureus 33815 infected in in vitro pharmacokinetic model assessed as reduction in viable count at 1500 mg, iv every 8 hrs measured after 36 hrs using 10^6 CFU/ml inoculum; assay type: functional; procedure, shortened: as §1
# Staphylococcus aureus [22] = test: T>MIC in methicillin-sensitive Staphylococcus aureus 5956 infected in vitro pharmacokinetic model at 1500 mg, iv every 8 hrs; assay type: functional
# Staphylococcus aureus [23] = test: Antibacterial activity against methicillin-resistant Staphylococcus aureus 33829 in in vitro pharmacokinetic model assessed as viable count at 6 times of MIC; assay type: functional
# Procedure, shortened: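 Preexposure population analysis: time-zero model samples plated on nutrient agar without drug and with drug at multiples of the 10% broth MIC. Growth reported as log CFU/ml, detection limit 2 log10.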
# Staphylococcus aureus [24] = test: Antibacterial activity against methicillin-resistant Staphylococcus aureus 33827 infected in in vitro pharmacokinetic model assessed as reduction in viable count at 750 mg, iv every 8 hrs measured after 48 hrs using 10^8 CFU/ml inoculum; assay type: functional
# Procedure, shortened: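 Single-compartment dilutional in vitro PK model, 10% Mueller-Hinton broth, 37°C, stirred, dilution 132 ml/h. […] Inoculum 10^6 CFU/ml (added 45 min pre-dose) or 10^8 CFU/ml (run overnight). Viable counts by spiral plating, beta-lactamase neutralization, detection limit 10^2 CFU/ml. At least triplicate.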
# Staphylococcus aureus [25] = test: Antibacterial activity against methicillin-resistant Staphylococcus aureus 33820 assessed as viable count at 4 times of MIC after 48 hrs using 10^6 CFU/ml inoculum; assay type: functional, organism-based
# Staphylococcus aureus [26] = test: T>MIC for 4-log drop in count in methicillin-resistant Staphylococcus aureus 33922 in in vitro pharmacokinetic model after 24 hrs using 10^6 CFU/ml inoculum; assay type: functional
structure (smiles),measurement,setting,value
C[C@@H](O)[C@H]1C(=O)N2C(C(=O)O)=C(S[C@H]3C[C@@H](C(=O)N4CC[C@H](NC(=O)CNC(=N)N)C4)N(C)C3)[C@H](C)[C@H]12 [TOMOPENEM],Activity,Staphylococcus aureus [1],inactive
same,Time,Staphylococcus aureus [2],16 h
same,fT>MIC,Staphylococcus aureus [3],39.6%
same,log10CFU/ml,Staphylococcus aureus [4],<2
same,fT>MIC,Staphylococcus aureus [5],20.4%
same,Time,Staphylococcus aureus [6],3 h
same,log10CFU/ml,Staphylococcus aureus [7],4.4
same,log10CFU/ml,Staphylococcus aureus [8],5
same,MIC,Staphylococcus aureus [9],0.75 µg/mL
same,MIC,Staphylococcus aureus [10],0.5 µg/mL
same,fT>MIC,Staphylococcus aureus [11],6%
same,fT>MIC,Staphylococcus aureus [12],31.2%
same,AUBC,Staphylococcus aureus [13],87.9 log10CFU/ml.hr
same,log10CFU/ml,Staphylococcus aureus [14],4.3
same,log10CFU/ml,Staphylococcus aureus [15],<2
same,fT>MIC,Staphylococcus aureus [16],98%
same,MIC,Staphylococcus aureus [17],0.04 µg/mL
same,Time,Staphylococcus aureus [18],4 h
same,log10CFU/ml,Staphylococcus aureus [19],4.2
same,log10CFU/ml,Staphylococcus aureus [20],4.2
same,log10CFU/ml,Staphylococcus aureus [21],4.2
same,fT>MIC,Staphylococcus aureus [22],100%
same,log10CFU/ml,Staphylococcus aureus [23],2.7
same,log10CFU/ml,Staphylococcus aureus [24],5.9
same,Activity,Staphylococcus aureus [25],Active
same,fT>MIC,Staphylococcus aureus [26],21.5%
